Assay results as given in ChEMBL document CHEMBL1142536, “Synthesis of triazole-linked beta-C-glycosyl dimers as inhibitors of PTP1B” (Bioorg Med Chem, 2008).

Tests used:
[1] = target: T1, Tyrosine-protein phosphatase non-receptor type 1 (Homo sapiens, UniProt P18031); experiment: Inhibition of human recombinant PTP1B catalytic domain
T1 sequence (P18031 whole entry): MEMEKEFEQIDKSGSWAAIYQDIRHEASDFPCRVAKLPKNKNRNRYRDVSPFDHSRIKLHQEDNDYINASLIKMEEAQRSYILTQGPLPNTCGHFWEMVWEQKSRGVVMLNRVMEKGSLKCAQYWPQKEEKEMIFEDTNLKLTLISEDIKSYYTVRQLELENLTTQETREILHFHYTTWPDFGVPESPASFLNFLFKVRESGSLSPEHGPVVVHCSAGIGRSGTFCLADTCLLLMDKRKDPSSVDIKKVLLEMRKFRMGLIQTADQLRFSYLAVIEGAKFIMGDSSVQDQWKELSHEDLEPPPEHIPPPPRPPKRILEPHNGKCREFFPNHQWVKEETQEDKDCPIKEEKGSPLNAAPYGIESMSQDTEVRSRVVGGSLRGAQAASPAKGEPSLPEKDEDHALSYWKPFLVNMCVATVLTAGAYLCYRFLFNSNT
Procedure, shortened: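 Recombinant human PTP1B catalytic domain, 30 nM, with 2 mM pNPP substrate in 50 mM MOPS pH 6.5 at 30 °C. pNP release read continuously at 405 nm for 2 min. Initial rate comes from the early linear part of the curve. Inhibitors diluted around the estimated IC50. IC50 from nonlinear fit of % inhibition vs [I] with a Hill coefficient term.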

[2] = target: T2, Tyrosine-protein phosphatase non-receptor type 1 (Homo sapiens) (UniProt P18031); experiment: Inhibition of human recombinant PTP1B catalytic domain at 20 ug/mL
T2 sequence (whole entry): T1 sequence (P18031 whole entry)
Procedure, shortened: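 Human PTP1B catalytic domain (recombinant) hydrolysing 2 mM pNPP in 50 mM MOPS pH 6.5 at 30 °C. pNP formation followed at 405 nm for 2 min. Initial rate taken from the early linear region. Compounds tested at 20 µg/mL. Result given as percent inhibition.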

Compound | IC50 [1] | inhibition [2]
CC(=O)OC[C@H]1O[C@@H](C2=CC(=O)C=CC2=O)[C@H](OC(C)=O)[C@@H](OC(C)=O)[C@@H]1OC(C)=O | 4850 nM | 
O=C1C=CC(=O)C([C@@H]2O[C@H](Cn3cc(COC(=O)c4cccc(C(=O)OCc5cn(C[C@H]6O[C@@H](C7=CC(=O)C=CC7=O)[C@H](OC(=O)c7ccccc7)[C@@H](OC(=O)c7ccccc7)[C@@H]6OC(=O)c6ccccc6)nn5)c4)nn3)[C@@H](OC(=O)c3ccccc3)[C@H](OC(=O)c3ccccc3)[C@H]2OC(=O)c2ccccc2)=C1 | 620 nM | 95.8%
O=C1C=CC(=O)C([C@@H]2O[C@H](Cn3cc(COC(=O)c4cccc(C(=O)OCc5cn(C[C@H]6O[C@@H](C7=CC(=O)C=CC7=O)[C@H](OC(=O)c7ccccc7)[C@@H](OC(=O)c7ccccc7)[C@H]6OC(=O)c6ccccc6)nn5)c4)nn3)[C@H](OC(=O)c3ccccc3)[C@H](OC(=O)c3ccccc3)[C@H]2OC(=O)c2ccccc2)=C1 | 720 nM | 95.5%
COc1ccc(OC)c([C@@H]2O[C@H](Cn3cc(COC(=O)c4cccc(C(=O)OCc5cn(C[C@H]6O[C@@H](c7cc(OC)ccc7OC)[C@H](OC(=O)c7ccccc7)[C@@H](OC(=O)c7ccccc7)[C@@H]6OC(=O)c6ccccc6)nn5)c4)nn3)[C@@H](OC(=O)c3ccccc3)[C@H](OC(=O)c3ccccc3)[C@H]2OC(=O)c2ccccc2)c1 | 870 nM | 97.8%
COc1ccc(OC)c([C@@H]2O[C@H](Cn3cc(COC(=O)c4cccc(C(=O)OCc5cn(C[C@H]6O[C@@H](c7cc(OC)ccc7OC)[C@H](OC(=O)c7ccccc7)[C@@H](OC(=O)c7ccccc7)[C@H]6OC(=O)c6ccccc6)nn5)c4)nn3)[C@H](OC(=O)c3ccccc3)[C@H](OC(=O)c3ccccc3)[C@H]2OC(=O)c2ccccc2)c1 | 880 nM | 98.5%

Next, values leading:

IC50 [1] | inhibition [2] | Compound
 | 8.5% | CC(=O)O[C@@H]1[C@@H](OC(C)=O)[C@H](C2=CC(=O)c3ccccc3C2=O)O[C@H](Cn2cc(COC(=O)c3cccc(C(=O)OCc4cn(C[C@H]5O[C@@H](C6=CC(=O)c7ccccc7C6=O)[C@H](OC(C)=O)[C@@H](OC(C)=O)[C@@H]5OC(C)=O)nn4)c3)nn2)[C@H]1OC(C)=O
 | 0.8% | CC(=O)O[C@H]1[C@@H](OC(C)=O)[C@@H](Cn2cc(COC(=O)c3cccc(C(=O)OCc4cn(C[C@H]5O[C@@H](C6=CC(=O)c7ccccc7C6=O)[C@H](OC(C)=O)[C@@H](OC(C)=O)[C@H]5OC(C)=O)nn4)c3)nn2)O[C@@H](C2=CC(=O)c3ccccc3C2=O)[C@@H]1OC(C)=O
 | 7.5% | COc1cc([C@@H]2O[C@H](CN3C=C(COC(=O)c4cccc(C(=O)OCC5=CN(C[C@H]6O[C@@H](c7cc(OC)c8ccccc8c7OC)[C@H](OC(C)=O)[C@@H](OC(C)=O)[C@H]6OC(C)=O)NN5)c4)NN3)[C@H](OC(C)=O)[C@H](OC(C)=O)[C@H]2OC(C)=O)c(OC)c2ccccc12
 | 12.5% | COc1cc([C@@H]2O[C@H](CN3C=C(COC(=O)c4cccc(C(=O)OCC5=CN(C[C@H]6O[C@@H](c7cc(OC)c8ccccc8c7OC)[C@H](OC(C)=O)[C@@H](OC(C)=O)[C@@H]6OC(C)=O)NN5)c4)NN3)[C@@H](OC(C)=O)[C@H](OC(C)=O)[C@H]2OC(C)=O)c(OC)c2ccccc12
